# Measured values reported in ChEMBL document CHEMBL2407081, “Discovery of potent, isoform-selective inhibitors of histone deacetylase containing chiral heterocyclic capping groups and a N-(2-aminophenyl)benzamide binding unit” (J Med Chem, 2013).
# Key:
# Cytochrome P450 2C9 = Cytochrome P450 2C9 (Homo sapiens, UniProt P11712); assay: Inhibition of CYP2C9 (unknown origin); format: ADME
# Histone deacetylase 8 = target: T1, Histone deacetylase 8 (Homo sapiens, UniProt Q9BY41); assay: Inhibition of recombinant HDAC8 (unknown origin) expressed in Escherichia coli BL21 using MAL as substrate incubated for 15 mins prior to substrate addition measured after 60 mins by fluorescence plate reader analysis
# T1 sequence (Q9BY41 whole entry): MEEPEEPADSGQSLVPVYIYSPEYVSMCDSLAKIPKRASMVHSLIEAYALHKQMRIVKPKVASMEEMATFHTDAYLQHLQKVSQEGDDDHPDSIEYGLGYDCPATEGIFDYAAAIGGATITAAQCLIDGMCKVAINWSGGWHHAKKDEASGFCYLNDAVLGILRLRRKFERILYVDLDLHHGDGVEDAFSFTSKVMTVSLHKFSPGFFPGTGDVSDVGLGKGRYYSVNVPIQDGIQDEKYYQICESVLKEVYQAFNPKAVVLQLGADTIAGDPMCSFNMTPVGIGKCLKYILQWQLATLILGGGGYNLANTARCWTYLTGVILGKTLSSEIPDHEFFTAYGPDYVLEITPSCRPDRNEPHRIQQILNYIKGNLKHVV
# Cytochrome P450 3A4 = Cytochrome P450 3A4 (Homo sapiens, UniProt P08684); assay: Inhibition of CYP3A4 (unknown origin) using vivid red as substrate; format: ADME
# [1] = Lipophilicity, log D of the compound at pH 7.4; format: physicochemical; details: buffer
# Histone deacetylase 2 = Histone deacetylase 2 (Homo sapiens, UniProt Q92769); assay: Inhibition of recombinant His-tagged HDAC2 (1 to 488) (unknown origin) using MAL as substrate incubated for 3 hrs prior to substrate addition measured after 60 mins by fluorescence plate reader analysis
# Jurkat [2] = assay: Cell cycle arrest in human Jurkat cells assessed as accumulation at G2/M phase at 10 uM after 24 hrs by FITC/propidium iodide staining-based FACS flow cytometric analysis (reference value: 13.2%); format: functional
# Procedure, shortened: (§1)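 HeLa and Jurkat human cells were cultured for 24 h with compound at two concentrations. The control was an equal volume of the DMSO diluent. Cellular DNA and protein content were then measured by flow cytometry, and the percentage of cells in sub-G1, G0/G1, S and G2/M was read out.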
# [3] = Octanol-water partition coefficient, log p of the compound; format: physicochemical
# Jurkat [4] = assay: Cell cycle arrest in human Jurkat cells assessed as accumulation at G0/G1 phase at 10 uM after 24 hrs by FITC/propidium iodide staining-based FACS flow cytometric analysis (reference value: 69.5%); format: functional; procedure, shortened: as §1
# Jurkat [5] = assay: Cell cycle arrest in human Jurkat cells assessed as accumulation at G2/M phase at 1 uM after 24 hrs by FITC/propidium iodide staining-based FACS flow cytometric analysis (reference value: 14.4%); format: functional; procedure, shortened: as §1
# Jurkat [6] = assay: Cell cycle arrest in human Jurkat cells assessed as accumulation at S phase at 1 uM after 24 hrs by FITC/propidium iodide staining-based FACS flow cytometric analysis (reference value: 22.3%); format: functional; procedure, shortened: as §1
# Sequence of Cytochrome P450 3A4 (P08684 whole entry): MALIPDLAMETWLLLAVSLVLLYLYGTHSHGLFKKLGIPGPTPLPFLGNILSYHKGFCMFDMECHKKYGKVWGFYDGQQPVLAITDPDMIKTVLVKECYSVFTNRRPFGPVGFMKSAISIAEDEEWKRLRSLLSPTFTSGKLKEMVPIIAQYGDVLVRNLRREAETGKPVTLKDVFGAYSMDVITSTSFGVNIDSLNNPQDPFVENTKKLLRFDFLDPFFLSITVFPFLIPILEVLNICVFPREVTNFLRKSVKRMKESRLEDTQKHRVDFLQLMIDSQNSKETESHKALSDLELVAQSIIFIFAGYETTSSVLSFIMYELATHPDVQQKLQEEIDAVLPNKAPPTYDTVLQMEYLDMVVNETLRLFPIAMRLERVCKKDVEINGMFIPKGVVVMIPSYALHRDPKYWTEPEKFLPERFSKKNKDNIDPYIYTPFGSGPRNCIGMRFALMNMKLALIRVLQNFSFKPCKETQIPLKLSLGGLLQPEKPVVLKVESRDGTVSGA
# Sequence of Cytochrome P450 2C9 (P11712 whole entry): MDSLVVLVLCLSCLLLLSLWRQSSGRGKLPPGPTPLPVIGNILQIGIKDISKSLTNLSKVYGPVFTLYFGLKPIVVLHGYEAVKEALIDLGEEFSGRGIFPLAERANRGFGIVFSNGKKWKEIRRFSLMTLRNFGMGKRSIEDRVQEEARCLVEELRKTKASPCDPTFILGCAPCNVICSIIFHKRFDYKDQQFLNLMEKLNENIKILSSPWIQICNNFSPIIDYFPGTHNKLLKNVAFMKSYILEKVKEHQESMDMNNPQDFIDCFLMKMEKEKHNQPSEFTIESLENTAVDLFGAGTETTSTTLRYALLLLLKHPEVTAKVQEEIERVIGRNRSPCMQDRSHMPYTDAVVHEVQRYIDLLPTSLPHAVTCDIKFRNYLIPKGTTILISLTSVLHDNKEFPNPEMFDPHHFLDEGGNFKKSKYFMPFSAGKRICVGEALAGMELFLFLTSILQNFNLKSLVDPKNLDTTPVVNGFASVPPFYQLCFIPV
# Sequence of Histone deacetylase 2 (Q92769 whole entry): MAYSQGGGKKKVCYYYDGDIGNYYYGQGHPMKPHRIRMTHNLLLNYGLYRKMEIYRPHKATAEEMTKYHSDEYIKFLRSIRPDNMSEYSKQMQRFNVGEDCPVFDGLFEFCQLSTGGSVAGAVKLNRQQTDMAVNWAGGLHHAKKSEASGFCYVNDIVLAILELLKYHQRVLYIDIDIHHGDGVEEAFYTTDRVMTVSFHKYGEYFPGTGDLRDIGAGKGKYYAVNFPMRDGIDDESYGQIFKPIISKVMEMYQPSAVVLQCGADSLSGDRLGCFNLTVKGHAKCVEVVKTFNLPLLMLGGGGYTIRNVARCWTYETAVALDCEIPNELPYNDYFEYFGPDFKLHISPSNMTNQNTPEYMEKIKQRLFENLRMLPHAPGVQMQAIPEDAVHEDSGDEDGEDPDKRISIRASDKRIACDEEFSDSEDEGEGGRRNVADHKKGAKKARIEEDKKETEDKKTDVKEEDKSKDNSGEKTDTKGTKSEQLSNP
smiles,measurement,setting,value
Nc1ccccc1NC(=O)c1ccc(CNC2=N[C@@H](c3ccccc3)CS2)cc1,IC50,Cytochrome P450 2C9,16 µM
same,IC50,Histone deacetylase 8,4.1 µM
same,IC50,Cytochrome P450 3A4,25 µM
same,logD,[1],4.24
same,IC50,Histone deacetylase 2,0.085 µM
same,Activity,Jurkat [2],16.9%
same,logP,[3],4.65
same,Activity,Jurkat [4],28.5%
same,Activity,Jurkat [5],9.1%
same,Activity,Jurkat [6],6.2%
